# What was measured:
# [1] = melting temperature; fluorescence melt of hairpins on a sequencing array, two-state fit, raised by 9.35 °C to match UV melts; conditions: sodium 0.088 M
# Procedure, shortened: (§1)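 Cy3 fluorescence of library hairpins on a sequenced MiSeq flow cell, with annealed Cy3 and quencher oligos, was imaged in 50 mM Na-HEPES pH 8.0, 25 mM NaCl in 2.5 °C steps up to 60 °C. Signals were normalised to pre-quench Cy3 and to control variants. Melting temperature and folding enthalpy came from bootstrapped two-state fits, inverse-variance combined over four replicates. Fitted temperatures were raised by 9.35 °C to match UV melts.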
# [2] = folding enthalpy; higher = less favourable; fluorescence melt of hairpins on a sequencing array, two-state fit; conditions: sodium 0.088 M
# Procedure, shortened: as §1
Sequence,Tm [1],folding enthalpy [2]
GCTTTAGAAATAAAGC ((((((....)))))),45.1 °C,-31.4 kcal/mol
GATCAGGAACTGATC ((((((...)))))),60.6 °C,-39.4 kcal/mol
GAAGGACGAAAGTCATTC (((.(((....))).))),52.1 °C,-30.8 kcal/mol
AGTCTGAAAAGACT (((((....))))),47 °C,-19.6 kcal/mol
GAGGCAACGAAAGTTCTC (((..(((....)))))),24.4 °C,-11.3 kcal/mol
GACTAGGGAAACCTAGTC (((((((....))))))),56.9 °C,-42.5 kcal/mol
GCGCACGGAAACGTACGC (((.(((....))).))),56 °C,-44.3 kcal/mol
GATCGTTATTACGATC ((((((....)))))),56.1 °C,-39.8 kcal/mol
ATCGGGAAACCGAT (((((....))))),50.2 °C,-24.1 kcal/mol
GTGGACGAAAGTCCGCAC ((((((....)))..))),55.7 °C,-11.8 kcal/mol
GTAGGAGCGAAAGCTTAC (((..(((....)))))),31.2 °C,-11.2 kcal/mol
GCTCTGCGAAAGCCGAGC ((((.((....)).)))),60.1 °C,-25.2 kcal/mol
GCAACGGGAAACCGCTAC (.(.(((....))).).),28.3 °C,-9.4 kcal/mol
GCGATCGAAAGATTCCGC ((((((....)))..))),33.7 °C,-23.8 kcal/mol
GACATGGGAAACTGTGTC ((((..(....)..)))),37.2 °C,-28.2 kcal/mol
GCTGTCGAAAGACGGAGC ((((((....)))..))),42.9 °C,-18.1 kcal/mol
GGAGCCGAAAGGCTTTCC ((((((....)))..))),43.8 °C,-7.92 kcal/mol
GAGTACGAAAGTAGCTC ((((((....))).))),37.5 °C,-23.3 kcal/mol
CGCCTCGGAAACGAAGCG (((.(((....))).))),48.3 °C,-25.9 kcal/mol
GCAGTGGAAACACTGC ((((((....)))))),68.5 °C,-32.9 kcal/mol
GCGGTCGAAAGACGACGC ((((((....)))..))),53.8 °C,-37.4 kcal/mol
GAACTCCGAAAGGAATTC (((.(((....))).))),37.5 °C,-25.9 kcal/mol
GCCTTGCGAAAGCAGCGC ((..(((....)))..)),52.9 °C,-14.6 kcal/mol
GATCAGATTCTGATC ((((((...)))))),48.5 °C,-29.7 kcal/mol

Sequence,Tm [1],folding enthalpy [2]
GCGGTGCGAAAGCGCGGC ((.(.((....)).).)),64.5 °C,-25 kcal/mol
GCCAACGAAAGTTGCGGC ((((((....)))..))),51.5 °C,-16.9 kcal/mol
GCACGGCGAAAGCCCAGC ((..(((....)))..)),38.4 °C,-12.2 kcal/mol
GCGTAAAACGC ((((...)))),52.9 °C,-21.7 kcal/mol
GGTAAACGAAAGTTGACC (((.(((....))).))),49.4 °C,-36.3 kcal/mol
GTCCATGGAAACATGGGC (.(((((....))))).),54 °C,-42.9 kcal/mol
GCGTATAGACGC ((((....)))),50.3 °C,-24.6 kcal/mol
GCGATACATCGC ((((....)))),55.7 °C,-27.5 kcal/mol
GATCTAAATGTAGATC ((((((....)))))),36.7 °C,-26.8 kcal/mol
GTAGACGAAAGTCATAC ((((((....))).))),39.9 °C,-12.8 kcal/mol
GATCCGCAGGCGGATC ((((((....)))))),66.6 °C,-28.3 kcal/mol
GCGACATATCGC ((((....)))),49.9 °C,-23.4 kcal/mol
GACCTAGGAAACTAGGCC (.(((((....))))).),39.5 °C,-19.3 kcal/mol
GTGCACCGAAAGGTACAC (((.(((....))).))),53.7 °C,-36.5 kcal/mol
GCGTACGAAAGTAACCGC ((((((....)))..))),45 °C,-22.1 kcal/mol
GGGGCGACGAAAGTCCCC (((..(((....)))))),56 °C,-16.4 kcal/mol
GATCGACCACTCGATC ((((((....)))))),50.5 °C,-38.1 kcal/mol
GGCTCTGAAAAGAGCC ((((((....)))))),68.9 °C,-38.3 kcal/mol
GAAACCGAAAGGTGTTTC ((((((....)))..))),35.9 °C,-13.2 kcal/mol
GACGTTGGAAACAACGTC (((((((....))))))),68 °C,-39.1 kcal/mol
GATCCTAGAAGGATC ((((((...)))))),53.4 °C,-40.9 kcal/mol
GATCGGAGCCCCGATC ((((((....)))))),54.7 °C,-32.6 kcal/mol
GGAGCTGAAAAGCTCC ((((((....)))))),68.9 °C,-37.5 kcal/mol
GTAATCGGAAACGATTAC (((((((....))))))),56.4 °C,-42.4 kcal/mol

Sequence,Tm [1],folding enthalpy [2]
GTGGGCGAAAGCCTGCAC ((((((....)))..))),45.3 °C,-12.4 kcal/mol
GAAACCGAAAGGTGCTTC ((((((....)))..))),43.5 °C,-19.4 kcal/mol
GATCACCGGAGTGATC ((((((....)))))),57.7 °C,-41.2 kcal/mol
CGCGCGGAAACGCTAGCG ((((((....)))..))),55.6 °C,-31 kcal/mol
GATCTGTCAGCAGATC ((((((....)))))),51.7 °C,-40.7 kcal/mol
GTCTGAACGAAAGTTGAC (((..(((....)))))),31.7 °C,-16.4 kcal/mol
GATCCACTTTGGATC ((((((...)))))),53.1 °C,-33.3 kcal/mol
GCCTACGGAAACGCAGGC ((((.((....)).)))),52.6 °C,-27.6 kcal/mol
GCGTCAACACGC ((((....)))),48.5 °C,-21.8 kcal/mol
GATCCTGGAAGGATC ((((((...)))))),62.8 °C,-31.6 kcal/mol
GTTTGTGGAAACGCAAAC (((((.(....).))))),48.4 °C,-36.2 kcal/mol
GCTCGCGAAAGCGTTAGC ((((((....)))..))),45.9 °C,-14.1 kcal/mol
GATCCATCATTGGATC ((((((....)))))),51.4 °C,-35.8 kcal/mol
GCGTCCGGAAACAGACGC (((((.(....).))))),54 °C,-36.1 kcal/mol
GATTATGCGAAAGCAATC (((..(((....)))))),23.4 °C,-9.91 kcal/mol
GGAGCAGGAAACCGCTCC (((((.(....).))))),55.2 °C,-34.1 kcal/mol
GGCTTCGAAAGAAGTGCC ((((((....)))..))),42.6 °C,-16.1 kcal/mol
CAAGGGAAACCTTG (((((....))))),43.9 °C,-27.8 kcal/mol
GAACTGGGAAACCAGTTC (((((((....))))))),61.7 °C,-40.7 kcal/mol
GATCATCTTATGATC ((((((...)))))),49.8 °C,-34.7 kcal/mol
GATCCGCGGCCGGATC ((((((....)))))),56 °C,-38.4 kcal/mol
GATCAGCAGCTGATC ((((((...)))))),48.8 °C,-48.4 kcal/mol
GACGTTGGAAACAGTGTC (((..((....))..))),31.2 °C,-14.1 kcal/mol
GCATAGCGAAAGCTCCGC ((..(((....)))..)),32.6 °C,-8.77 kcal/mol

Sequence,Tm [1],folding enthalpy [2]
TGGGGGAAACCCCA (((((....))))),53.5 °C,-17.2 kcal/mol
GGTCGAGCGAAAGCTACC (((..(((....)))))),33.3 °C,-11.9 kcal/mol
GATCCACGTTGGATC ((((((...)))))),50.6 °C,-29.7 kcal/mol
GTTAATGGAAACATTAAC (((((((....))))))),49.4 °C,-37.7 kcal/mol
CGCGGATGATTCCGCG ((((((....)))))),69.3 °C,-31.2 kcal/mol
GATCGTATGACGATC ((((((...)))))),55.6 °C,-34 kcal/mol
GGATTAGGAAACCAATCC (((((.(....).))))),34.4 °C,-34 kcal/mol
GCCGATGGAAACGTCGGC (((((.(....).))))),62.7 °C,-44.9 kcal/mol
GAGCTTGGAAACGAGCTC (((((.(....).))))),53.4 °C,-45.1 kcal/mol
GCACTAGAAATAGTGC ((((((....)))))),55.4 °C,-33.6 kcal/mol
GCTGCGCGAAAGCGAAGC (((.(((....))).))),69.1 °C,-29.7 kcal/mol
GATCCTAAGAGGATC ((((((...)))))),53.8 °C,-29.6 kcal/mol
GGCGGAACGAAAGTTGCC (((..(((....)))))),47.6 °C,-19.5 kcal/mol
CGATGCGGAAACGCTCG (((.(((....)))))),50 °C,-28.4 kcal/mol
GCTCCCGAAAGGGTTAGC ((((((....)))..))),43.3 °C,-16.2 kcal/mol
GCATCGGGAAACTGGTGC (((.(.(....).).))),42.7 °C,-29 kcal/mol
GTGCACGAAAGTGGCCAC ((((((....)))..))),40.6 °C,-13.3 kcal/mol
GATCGACCAGTCGATC ((((((....)))))),57.4 °C,-43.9 kcal/mol
GATCTTTCACAAGATC ((((((....)))))),43.1 °C,-30.5 kcal/mol
GCACGCGAAAGCGTATGC ((((((....)))..))),50.9 °C,-13.3 kcal/mol
GTAAGTCGAAAGACATAC (((.(((....))).))),38.7 °C,-21.5 kcal/mol
